Here are results for 3 compounds from ChEMBL document CHEMBL2046398, “Optimization of (2,3-dihydro-1-benzofuran-3-yl)acetic acids: discovery of a non-free fatty acid-like, highly bioavailable G protein-coupled receptor 40/free fatty acid receptor 1 agonist as a glucose-dependent insulinotropic agent” (J Med Chem, 2012).

The source made the active and inactive calls. No cut-off for these calls is given here.

Data set [1] deals with Rattus norvegicus. Description: Insulinotropic activity in po dosed fasted Wistar fatty rat assessed as […] administered 1 hr prior to glucose-challenge by oral glucose tolerance test relative to vehicle control. The data set is classed as functional. The method in brief: (§1)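 Female Wistar fatty rats, 12–17 weeks old, were fasted overnight. They were dosed orally with compound in 0.5% methylcellulose 1 h (1 mg/kg) or 4 h (3 mg/kg) before a 1 g/kg oral glucose load. Plasma glucose was sampled to 120 min, n = 6. Effective dose was defined by statistical significance on plasma glucose AUC versus vehicle.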

Data set [2] has as its system Rattus norvegicus. Description: Insulinotropic activity in po dosed fasted Wistar fatty rat assessed as […] administered 4 hr prior to glucose-challenge by oral glucose tolerance test relative to vehicle control. The format is functional. The method in brief: as §1
Data set [3] has as its system Rattus norvegicus. Description: Insulinotropic activity in po dosed Goto-Kakizaki rat assessed as increase in plasma insulin secretion administered 1 hr prior to glucose-challenge by oral glucose tolerance test. The data set is classed as functional. The gist of the method:
(§2)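 Male GK rats, 41 weeks old, were fasted overnight. They received compound suspended in 0.5% methylcellulose orally, 1–10 mg/kg, 1 h before a 1 g/kg oral glucose load. Tail-vein blood was taken pre-dose, at 0 min and at 10, 30, 60 and 120 min. Plasma glucose was read by autoanalyzer and insulin by radioimmunoassay, with AUC0–120min. n = 6. Williams/Shirley–Williams tests versus vehicle.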

Data set [4] relates to Rattus norvegicus. Description: Insulinotropic activity in po dosed Goto-Kakizaki rat assessed as decrease in plasma glucose level administered 1 hr prior to glucose-challenge by oral glucose tolerance test. The format is functional. The method in brief: as §2
The target of data set [5] is Free fatty acid receptor 1 (Homo sapiens, UniProt O14842). The experiment in a line: Agonist activity at human GP40 receptor expressed in CHO cells assessed as increase in intracellular calcium level at 10 uM for 90 secs by FLIPR assay in the presence of 0.1% BSA relative to gamma-linolenic acid. The format is functional, cell-based. The method in brief:
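CHO dhfr cells stably expressing human GPR40/FFA1 (NM_005303) plated overnight at 37 °C, 5% CO₂, then loaded 60 min at 37 °C with Fluo 4 AM (2.5 μg/mL), 2.5 mmol/L probenecid and 0.1% fatty acid-free BSA. Ca²⁺ rise after compound addition read on FLIPR Tetra for 90 s. Activity = (test − vehicle)/(10 μM γ-linolenic acid − vehicle) × 100.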

In data set [6] the test system is Rattus norvegicus. The experiment in a line: Insulinotropic activity in Goto-Kakizaki rat assessed as increase in plasma insulin secretion at 1 to 10 mg/kg, po administered 1 hr prior to glucose-challenge by oral glucose tolerance test. The data set is classed as functional, organism-based. Conditions: TDE = time-dependent effect. The method in brief: as §2
Data set [7] has as its system Rattus norvegicus. The experiment in a line: Insulinotropic activity in Goto-Kakizaki rat assessed as decrease in plasma glucose level at 1 to 10 mg/kg, po administered 1 hr prior to glucose-challenge by oral glucose tolerance test. The settings on record: TDE = time-dependent effect. The data set is classed as functional, organism-based. The method in brief: as §2

Data set [8] concerns Rattus norvegicus. The experiment in a line: Insulinotropic activity in Goto-Kakizaki rat assessed as increase in plasma insulin secretion at 1 to 10 mg/kg, po after 1 hr measured at glucose charge (0 mins).
The species entered for data set [9] is Rattus norvegicus. Description: Drug metabolism in rat assessed as biphenylylcarboxylic acid derivative formation. The settings on record: in vivo. The data set is classed as ADME, organism-based.
Data set [10] is filed under the species Rattus norvegicus. Description: Drug metabolism in rat assessed as taurine conjugate formation measured in bile. The data set is classed as ADME, organism-based. The settings on record: in vivo.
Data set [11] is filed under the species Rattus norvegicus. The experiment in a line: Drug metabolism in rat assessed as acyl glucuronide derivative formation in bile. The format is ADME, organism-based. Conditions: in vivo.
The species named for data set [12] is Rattus norvegicus. The experiment in a line: Drug metabolism in rat assessed as biphenylylcarboxylic acid derivative formation in feces. The format is ADME, organism-based. Conditions: in vivo.
The species entered for data set [13] is Rattus norvegicus. The experiment in a line: Drug metabolism in rat assessed as taurine conjugate formation measured in feces. The data set is classed as ADME, organism-based. The settings on record: in vivo.
The species named for data set [14] is Rattus norvegicus. Description: Drug metabolism in rat assessed as acyl glucuronide derivative formation measured in feces. Conditions: in vivo. The format is ADME, organism-based.
For data set [15], the species on record is Canis familiaris. Description: Drug metabolism in dog assessed as biphenylylcarboxylic acid derivative formation measured in feces. The data set is classed as ADME, organism-based, Canis lupus familiaris. Conditions: in vivo.
For data set [16], the species on record is Canis familiaris. The experiment in a line: Drug metabolism in dog assessed as taurine conjugate formation measured in feces. The data set is classed as ADME, organism-based, Canis lupus familiaris. Conditions: in vivo.
The species named for data set [17] is Canis familiaris. The experiment in a line: Drug metabolism in dog assessed as acyl glucuronide derivative formation measured in feces. Conditions: in vivo. The format is ADME, organism-based, Canis lupus familiaris.
The species entered for data set [18] is Rattus norvegicus. Description: Drug metabolism in rat assessed as beta-oxidation derivative formation. The format is ADME, organism-based. The settings on record: in vivo.
For data set [19], the species on record is Canis familiaris. Description: Drug metabolism in dog assessed as beta-oxidation derivative formation. The format is ADME, organism-based, Canis lupus familiaris. The settings on record: in vivo.

Sequence of Free fatty acid receptor 1 (O14842 whole entry): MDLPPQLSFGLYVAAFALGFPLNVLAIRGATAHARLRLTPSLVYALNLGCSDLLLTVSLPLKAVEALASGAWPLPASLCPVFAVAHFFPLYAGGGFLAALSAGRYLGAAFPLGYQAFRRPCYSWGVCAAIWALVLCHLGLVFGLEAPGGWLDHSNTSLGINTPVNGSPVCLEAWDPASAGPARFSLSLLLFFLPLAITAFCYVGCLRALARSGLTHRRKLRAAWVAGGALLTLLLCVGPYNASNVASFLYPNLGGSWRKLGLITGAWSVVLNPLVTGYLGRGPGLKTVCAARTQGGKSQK

Take `Cc1cc(OCCCS(C)(=O)=O)cc(C)c1-c1cccc(COc2ccc3c(c2)OC[C@H]3CC(=O)O)c1.O`: the ED is 1 mg/kg in the data set with Rattus norvegicus [1] and 3 mg/kg with Rattus norvegicus [2]. Besides, the minimal effective dose with Rattus norvegicus [3] (read-out: MED) was determined as 10 mg/kg; in the data set with Rattus norvegicus [4] (read-out: MED), 3 mg/kg.
Consider `Cc1cc(OCCCS(C)(=O)=O)cc(C)c1-c1cccc(COc2ccc3c(c2)OC[C@H]3CC(=O)O)c1`, for which the Efficacy in [5] stood at 107%. The Activity entry was “Dose-dependent effect” in the data set on Rattus norvegicus [3], “Dose-dependent effect” in the data set on Rattus norvegicus [4], “tde” in the data set with Rattus norvegicus [6] and “tde” in the data set on Rattus norvegicus [7]. Moreover, the result with Rattus norvegicus [8] was Active.
As to `Cc1cc(OCCCS(C)(=O)=O)cc(C)c1-c1cccc([14CH2]Oc2ccc3c(c2)OC[C@H]3CC(=O)O)c1`, the Drug metabolism result in the data set listed under Rattus norvegicus [9], in the data set filed under Rattus norvegicus [10], in the data set listed under Rattus norvegicus [11], in the data set filed under Rattus norvegicus [12], in the data set listed under Rattus norvegicus [13] and in the data set filed under Rattus norvegicus [14] was “Active” throughout. Also, the Drug metabolism result in the data set filed under Canis familiaris [15] was “Active”; in the data set listed under Canis familiaris [16], “Active”; in the data set listed under Canis familiaris [17], “Active”; in the data set listed under Rattus norvegicus [18] it was “Not Active”; in the data set filed under Canis familiaris [19], “Not Active”.
